Test results published in ChEMBL document CHEMBL2029214, “Radiosynthesis and evaluation of an (18)F-labeled positron emission tomography (PET) radioligand for brain histamine subtype-3 receptors based on a nonimidazole 2-aminoethylbenzofuran chemotype” (J Med Chem, 2012).

Assays:
[1] = Drug uptake in rhesus monkey thalamus at 3.91+/-0.46 mCi, iv administered 30 mins post-ciproxifan treatment measured at 180 mins by PET imaging; assay type: ADME, organism-based, Macaca mulatta; conditions: in vivo, 3 h
How it was run: (§1)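 Male rhesus monkeys (7.3 ± 0.8 kg; n = 4 baseline), ketamine 10 mg/kg i.m. then 1.5% isoflurane in O2. […] [18F]ligand given i.v. Focus 220 microPET, 180 min (one scan 120 min), 45 frames 30 s–5 min, scatter/attenuation corrected, decay-corrected; template-normalized regions; uptake as SUV.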

[2] = Drug uptake in rhesus monkey thalamus at 3.91+/-0.46 mCi, iv administered 30 mins post-(R)-(4-fluorophenyl)(2-(2-(2-methylpyrrolidin-1-yl)ethyl)benzofuran-5-yl)methanone treatment measured up to 180 mins by PET imaging; assay type: ADME, organism-based, Macaca mulatta; conditions: in vivo; how it was run: as §1
[3] = Unbound fraction in rhesus monkey plasma at 3.91+/-0.46 mCi, iv by ultrafiltration; assay type: ADME, organism-based, Macaca mulatta
How it was run: (§2)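 Arterial plasma from monkeys scanned at baseline or 30 min after unlabeled ligand (1.0 mg/kg i.v.) pretreatment; free fraction of [18F]ligand measured by ultrafiltration, each plasma sample in triplicate.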

[4] = system: Striatum; test: Drug uptake in rhesus monkey striatum at 3.91+/-0.46 mCi, iv administered 30 mins post-(R)-(4-fluorophenyl)(2-(2-(2-methylpyrrolidin-1-yl)ethyl)benzofuran-5-yl)methanone treatment measured up to 180 mins by PET imaging; assay type: ADME, organism-based, Macaca mulatta; conditions: in vivo; how it was run: as §1
[5] = system: Plasma; test: Drug metabolism in rhesus monkey plasma assessed as decrease in unchanged compound at 3.87 mCi, iv administered 30 mins post-(R)-(4-fluorophenyl)(2-(2-(2-methylpyrrolidin-1-yl)ethyl)benzofuran-5-yl)methanone treatment by radio-HPLC; assay type: ADME, organism-based, Macaca mulatta; conditions: in vivo, 0.5 h
[6] = Drug uptake in rhesus monkey frontal cortex at 3.91+/-0.46 mCi, iv at 180 mins by PET imaging; assay type: ADME, organism-based, Macaca mulatta; conditions: in vivo, 3 h; how it was run: as §1
[7] = Drug uptake in rhesus monkey cerebellum at 3.91+/-0.46 mCi, iv at 180 mins by PET imaging; assay type: ADME, organism-based, Macaca mulatta; conditions: in vivo, 3 h
[8] = Metabolic stability in monkey plasma assessed as compound remaining after 2.5 hrs by radio-HPLC; assay type: ADME, cell-free, Macaca mulatta; conditions: rhesus monkey, read-out: Stability
How it was run: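 Radioligand incubated in monkey plasma in vitro at room temperature for 2.5 h; percent unchanged by reverse-phase radio-HPLC (C18 radial compression, MeOH:H2O:Et3N 85:15:0.1, 2.0 mL/min); n = 6.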

[9] = system: Brain; test: Drug metabolism in rhesus monkey brain assessed as radiodefluorination at 3.91 mCi, iv by PET; conditions: in vivo
[10] = system: Plasma; test: Drug metabolism in rhesus monkey plasma assessed as decrease in unchanged compound at 3.87 mCi, iv by radio-HPLC; assay type: ADME, organism-based, Macaca mulatta; conditions: in vivo
[11] = system: Plasma; test: Drug metabolism in rhesus monkey plasma assessed as radiometabolite formation at 3.87 mCi, iv by radio-HPLC; assay type: ADME, organism-based, Macaca mulatta; conditions: in vivo
[12] = Drug uptake in rhesus monkey frontal cortex at 3.91+/-0.46 mCi, iv administered 30 mins post-(R)-(4-fluorophenyl)(2-(2-(2-methylpyrrolidin-1-yl)ethyl)benzofuran-5-yl)methanone treatment measured up to 180 mins by PET imaging; assay type: ADME, organism-based, Macaca mulatta; conditions: in vivo
[13] = system: Plasma; test: Drug metabolism in rhesus monkey plasma assessed as radiometabolite formation at 3.87 mCi, iv administered 30 mins post-(R)-(4-fluorophenyl)(2-(2-(2-methylpyrrolidin-1-yl)ethyl)benzofuran-5-yl)methanone treatment by radio-HPLC; assay type: ADME, organism-based, Macaca mulatta; conditions: in vivo, 0.5 h
[14] = Drug uptake in rhesus monkey thalamus at 3.91+/-0.46 mCi, iv by PET imaging; assay type: ADME, organism-based, Macaca mulatta; conditions: in vivo; how it was run: as §1
[15] = system: Hippocampus; test: Drug uptake in rhesus monkey hippocampus at 3.91+/-0.46 mCi, iv by PET imaging; assay type: ADME, organism-based, Macaca mulatta; conditions: in vivo; how it was run: as §1
[16] = Unbound fraction in rhesus monkey plasma at 3.91+/-0.46 mCi, iv administered 30 mins post-(R)-(4-fluorophenyl)(2-(2-(2-methylpyrrolidin-1-yl)ethyl)benzofuran-5-yl)methanone treatment by ultrafiltration; assay type: ADME, organism-based, Macaca mulatta; how it was run: as §2
[17] = system: Striatum; test: Drug uptake in rhesus monkey striatum at 3.91+/-0.46 mCi, iv administered 30 mins post-ciproxifan treatment measured at 180 mins by PET imaging; assay type: ADME, organism-based, Macaca mulatta; conditions: in vivo, 3 h; how it was run: as §1
[18] = Drug uptake in rhesus monkey cerebellum at 3.91+/-0.46 mCi, iv administered 30 mins post-(R)-(4-fluorophenyl)(2-(2-(2-methylpyrrolidin-1-yl)ethyl)benzofuran-5-yl)methanone treatment measured up to 180 mins by PET imaging; assay type: ADME, organism-based, Macaca mulatta; conditions: in vivo
[19] = system: Hippocampus; test: Drug uptake in rhesus monkey hippocampus at 3.91+/-0.46 mCi, iv at 180 mins by PET imaging; assay type: ADME, organism-based, Macaca mulatta; conditions: in vivo, 3 h; how it was run: as §1
[20] = system: Brain; test: Drug uptake in FVB mouse whole brain at 73+/-29 uCi, iv administered 30 mins post-(R)-(4-fluorophenyl)(2-(2-(2-methylpyrrolidin-1-yl)ethyl)benzofuran-5-yl)methanone treatment measured at 90 mins by PET imaging; assay type: ADME, organism-based; conditions: in vivo, 1.5 h
How it was run: (§3)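 Dynamic microPET ran 120 min with frames of 20 s to 20 min, without attenuation or scatter correction. Decay-corrected whole-brain curves expressed as SUV = (%ID/cm3) × (g body weight).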

[21] = Metabolic stability in monkey whole blood assessed as compound remaining after 2.5 hrs by radio-HPLC; assay type: ADME, tissue-based, Macaca mulatta; conditions: rhesus monkey, read-out: Stability
How it was run: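 [18F]Radioligand was incubated in monkey whole blood at room temperature for 2.5 h in vitro, n = 6. Unchanged fraction was measured by radio-HPLC on reverse-phase C18 in a radial compression module, eluted at 2.0 mL/min with MeOH:H2O:Et3N (85:15:0.1).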

[22] = system: Brain; test: Drug uptake in FVB mouse whole brain at 73+/-29 uCi, iv at 90 mins by PET imaging; assay type: ADME, organism-based; conditions: in vivo, 1.5 h; how it was run: as §3
[23] = system: Plasma; test: Drug metabolism in rhesus monkey plasma assessed as radiometabolite formation at 3.87 mCi, iv administered 30 mins post-ciproxifan treatment by radio-HPLC; assay type: ADME, organism-based, Macaca mulatta; conditions: in vivo, 0.5 h
[24] = system: Brain; test: Drug uptake in FVB mouse whole brain at 73+/-29 uCi, iv administered 30 mins post-(R)-(2-(2-(2-methylpyrrolidin-1-yl)ethyl)benzofuran-5-yl)(4-nitrophenyl)methanone treatment measured at 90 mins by PET imaging; assay type: ADME, organism-based; conditions: in vivo, 1.5 h; how it was run: as §3
[25] = system: Plasma; test: Drug metabolism in rhesus monkey plasma assessed as decrease in unchanged compound at 3.87 mCi, iv administered 30 mins post-ciproxifan treatment by radio-HPLC; assay type: ADME, organism-based, Macaca mulatta; conditions: in vivo, 0.5 h
[26] = system: Striatum; test: Drug uptake in rhesus monkey striatum at 3.91+/-0.46 mCi, iv at 180 mins by PET imaging; assay type: ADME, organism-based, Macaca mulatta; conditions: in vivo, 3 h; how it was run: as §1
[27] = system: Hippocampus; test: Drug uptake in rhesus monkey hippocampus at 3.91+/-0.46 mCi, iv administered 30 mins post-ciproxifan treatment measured at 180 mins by PET imaging; assay type: ADME, organism-based, Macaca mulatta; conditions: in vivo, 3 h; how it was run: as §1
[28] = Drug uptake in rhesus monkey thalamus at 3.91+/-0.46 mCi, iv at 180 mins by PET imaging; assay type: ADME, organism-based, Macaca mulatta; conditions: in vivo, 3 h; how it was run: as §1
[29] = Drug uptake in rhesus monkey skull at 3.91+/-0.46 mCi, iv at 180 mins by PET imaging; assay type: ADME, organism-based, Macaca mulatta; conditions: in vivo, 3 h
[30] = Drug uptake in rhesus monkey skull at 3.91+/-0.46 mCi, iv administered 30 mins post-(R)-(4-fluorophenyl)(2-(2-(2-methylpyrrolidin-1-yl)ethyl)benzofuran-5-yl)methanone treatment measured up to 180 mins by PET imaging; assay type: ADME, organism-based, Macaca mulatta; conditions: in vivo
[31] = system: Hippocampus; test: Drug uptake in rhesus monkey hippocampus at 3.91+/-0.46 mCi, iv administered 30 mins post-(R)-(4-fluorophenyl)(2-(2-(2-methylpyrrolidin-1-yl)ethyl)benzofuran-5-yl)methanone treatment measured up to 180 mins by PET imaging; assay type: ADME, organism-based, Macaca mulatta; conditions: in vivo; how it was run: as §1
[32] = Drug uptake in rhesus monkey frontal cortex at 3.91+/-0.46 mCi, iv administered 30 mins post-ciproxifan treatment measured at 180 mins by PET imaging; assay type: ADME, organism-based, Macaca mulatta; conditions: in vivo, 3 h; how it was run: as §1
[33] = system: Brain; test: Drug uptake in FVB mouse whole brain at 73+/-29 uCi, iv administered 30 mins post-ciproxifan treatment measured at 4.5 mins by PET imaging; assay type: ADME, organism-based; conditions: in vivo, 0.075 h; how it was run: as §3
[34] = Drug uptake in rhesus monkey cerebellum at 3.91+/-0.46 mCi, iv administered 30 mins post-ciproxifan treatment measured at 180 mins by PET imaging; assay type: ADME, organism-based, Macaca mulatta; conditions: in vivo, 3 h

**Q.** For `C[C@@H]1CCCN1CCc1cc2cc(C(=O)c3ccc([18F])cc3)ccc2o1`, which Drug uptake [1] is on record?
**A.** Not Active

**Q.** What about the Drug uptake [2] of the same molecule?
**A.** Not Active

**Q.** What about the fraction unbound [3] of the same molecule?
**A.** 0.0208

**Q.** What about the Drug uptake [4] of the same molecule?
**A.** Not Active

**Q.** What about the Drug metabolism [5] of the same molecule?
**A.** Active

**Q.** And the Drug uptake [6]?
**A.** Not Active

**Q.** And the Drug uptake [7]?
**A.** Not Active

**Q.** And the remaining at 2.5 h [8]?
**A.** 99.2%

**Q.** And the Drug metabolism [9]?
**A.** Not Active

**Q.** And the Drug metabolism [10]?
**A.** Active

**Q.** What about the Drug metabolism [11] of the same molecule?
**A.** Active

**Q.** And the Drug uptake [12]?
**A.** Not Active

**Q.** And the Drug metabolism [13]?
**A.** Active

**Q.** What about the Drug uptake [14] of the same molecule?
**A.** Active

**Q.** What about the Drug uptake [15] of the same molecule?
**A.** Active

**Q.** What about the fraction unbound at 0.5 h [16] of the same molecule?
**A.** 0.014

**Q.** And the Drug uptake [17]?
**A.** Not Active

**Q.** And the Drug uptake [18]?
**A.** Not Active

**Q.** And the Drug uptake [19]?
**A.** Not Active

**Q.** What about the SUV [20] of the same molecule?
**A.** < 1.2

**Q.** What about the remaining at 2.5 h [21] of the same molecule?
**A.** 98.4%

**Q.** What about the SUV [22] of the same molecule?
**A.** 2.3

**Q.** What about the Drug metabolism [23] of the same molecule?
**A.** Active

**Q.** And the SUV [24]?
**A.** < 1.2

**Q.** What about the Drug metabolism [25] of the same molecule?
**A.** Active

**Q.** What about the Drug uptake [26] of the same molecule?
**A.** Not Active

**Q.** What about the Drug uptake [27] of the same molecule?
**A.** Not Active

**Q.** What about the Drug uptake [28] of the same molecule?
**A.** Not Active

**Q.** And the Drug uptake [29]?
**A.** Not Active

**Q.** What about the Drug uptake [30] of the same molecule?
**A.** Not Active

**Q.** What about the Drug uptake [31] of the same molecule?
**A.** Not Active

**Q.** What about the Drug uptake [32] of the same molecule?
**A.** Not Active

**Q.** And the SUV [33]?
**A.** 1.98

**Q.** And the Drug uptake [34]?
**A.** Active
